Compound activity: PubChem, several laboratories
Hits are enriched below; roughly 8.7% of the tested compounds scored in any of these assays.
Cav32 inh – blocks human Cav3.2 T-type calcium channel. O95180. Cav3.2-expressing cells, Fluo-4 calcium fluorescence FDSS; stronger effect = lower value. B-score at 10 µM. 4% of 100,000 active. AID 449739;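 active = single-dose well whose peak fluorescence ratio is a statistical outlier from its plate by either plate-standardised score or position-corrected B-score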
Ecoli tolC – growth inhibitors of E. coli BW25113 tolC mutant; OD615; growth inhibition, % at 10 µM (by protocol); 2.2% of 65,000 active; AID 573;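 active = growth inhibition at or above a cutoff equal to the mean over every tested compound plus 3 SD, cut at about 60% in these data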;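 also: growth measured after 20 h incubation at 37 °C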
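Test system: E. coli BW25113 ΔtolC::kan bacteria | Medium: Kanamycin-containing LB broth (50 µg/mL) | Dosing: One dose of 10 µM final | Times: 20 h incubation with compound, 37 °C | Detection: Optical density read at 615 nm | Read-out basis: Percent growth inhibition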
Ecoli WT expand – growth inhibitors of E. coli BW25113 wild type; OD600 absorbance; growth inhibition, % at 100 µM; 0.15% of 98,000 active; AID 710;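 active = growth inhibition above about 50% at one test dose, limit read from the data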;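 also: growth measured after 20 h incubation at 37 °C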
PostGolgi yeast – growth inhibition of a yeast mutant, post-Golgi transport screen. 0.9% of 98,000 active. post-Golgi transport phenotypic cell assay. inhibition, % at 10 µM;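 also: yeast cells grown in 1536-well plates; yeast grown about 18 h at 30C before absorbance read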
Pyk2 oligo antag – Pyk2 (human) oligomerization antagonism | AID 1347419 | 0.83% of 99,000 active | Q293 cells, Pyk2 FERM NanoBiT luminescence; stronger effect = lower value | z-score (the deposit names both 25 µM and 10 µM) | Q14289;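 active = Z-score of -3 or lower, scaled per plate to the spread of control and sample wells; inactive = z-score above -3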;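 also: negative z-score means lost luminescence so less FERM oligomerization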
PostGolgi ctrl – inhibits growth of the yeast control strain; efflux-deficient yeast background strain, growth absorbance A615, 16 h; AID 738; inhibition, % at 10 µM; 5% of 98,000 active
The depositor's hits bear a star; . = not tested or not shown. Rule as the data show it, unless noted: active = inhibition above about 30%; inactive = the rest.

SMILES	Cav32 inh	Ecoli tolC	Ecoli WT expand	PostGolgi yeast	Pyk2 oligo antag	PostGolgi ctrl
Cc1ccccc1-n1nc2c(c1NC(=O)c1ccc(Br)o1)CSC2	-4.7*	11	-6	-3	0.69	5
Cc1ccc(N(CC(=O)Nc2ccc3c(c2)OCCO3)S(=O)(=O)c2c(C)noc2C)cc1	-2.9	65*	-8	-6	-2.1	23
C=CCn1c(CNc2ccc(C)cc2)nnc1SCC(=O)N/N=C/c1ccc(O)cc1	-0.4	.	8	1	0.78	3
Cc1ccc(NC(=O)N(CCCN2CCOCC2)Cc2cccnc2)cc1C	0.3	.	-1	-1	.	0
Cc1ccc(-c2nn(-c3ccccc3)cc2C2SCC(=O)N2Cc2ccccc2)o1 (stereo not drawn)	-2.4	42	-23	2	.	58*
O=C1/C(=C\c2ccco2)SC(=S)N1Cc1ccccc1	0.15	.	0	-1	0.09	-5
CC1(C)CC(NC(=O)c2coc(=O)c(Br)c2)CC(C)(C)N1	1.2	-25	2	-5	0.3	20
C=C(C)COc1ccc2c(C)c(CC(=O)OC)c(=O)oc2c1C	-3.1	50	-3	104*	-2.3	109*
Cc1ccnc(N2CCC(C(=O)Nc3ccc(Oc4ccccc4)cc3)CC2)n1	.	-19	-2	-6	0.89	0
CCCC(=O)Nc1ccc(Cl)c(NC(=O)c2cccnc2Cl)c1	0.14	.	4	45*	-1.1	3
O=C(Nc1nc(-c2ccccc2)cs1)C1CCCCN1S(=O)(=O)c1ccccc1 (stereo not drawn)	-1.8	21	-9	-7	-3.7*	35*
c1ccc(C2=Nc3ccccc3NC(c3ccccc3)C2)cc1 (stereo not drawn)	-4.2	.	-15	-18	0.19	36*
CC1CCN(c2nc3ccc(C(=O)N4CCN(Cc5ccccc5)CC4)cc3s2)CC1	-5.8*	.	-2	5	.	5
CC(C)(C)c1[nH]nc2c1C(c1cccnc1)C(C#N)=C(N)O2 (stereo not drawn)	-0.087	3	12	5	0.83	-6
O=S(=O)(c1cc(-c2nc3ccccc3s2)ccc1Cl)N1CCOCC1	-0.035	.	-1	22	.	5
Cc1ccsc1C1Nc2ccc3ncccc3c2C2=C1C(=O)CC(C)(C)C2 (stereo not drawn)	-3.9*	.	0	-3	-1	10
C=CCn1cnc2c(c1=O)c1nc3ccccc3nc1n2-c1ccc(Cl)cc1	.	0	.	.	.	.
COc1ccc(-c2nnc(NC(=O)c3ccc(S(=O)(=O)N4COCC4(C)C)cc3)o2)cc1	.	100*	-16	23	-1.9	27
CCOC(=O)Cn1nnnc1CN(Cc1ccc(OC)cc1)Cc1cc2cc(C)ccc2[nH]c1=O	-1.4	13	-2	-1	-0.28	18
CCOC(=O)C1=C(N2CCCCC2)c2cc3c(n2C1=O)CCCC3	0.95	32	14	2	-0.33	33*
O=C(NCc1ccc2c(c1)OCO2)C1CC(c2cccc(Br)c2)=NO1 (stereo not drawn)	-9.1*	.	5	2	1	9
COC(=O)c1ccc(C(=O)OC)c(NC(=O)CSc2cccc[n+]2[O-])c1	0.16	.	50*	8	0.3	2
N#CC1=C(SCC(=O)NC23CC4CC(CC(C4)C2)C3)NC(=O)C(C#N)C12CCCCC2 (stereo not drawn)	-3.2*	86*	-6	-5	-3.3*	6
Cc1ccc(-c2nnc(Sc3nc4ccccc4o3)c3ccccc23)cc1	-3.2	.	-14	-22	0.47	64*
CCOc1cccc(C(=O)NC2CCCCC2)c1	2.3	7	6	6	0.37	3
SMILES	Cav32 inh	Ecoli tolC	Ecoli WT expand	PostGolgi yeast	Pyk2 oligo antag	PostGolgi ctrl
CCn1c2ccccc2c2cc(/C(C)=N/O)ccc21	.	.	9	4	-0.55	65*
O=C(NCc1cccnc1)C1c2ccccc2C(=O)N1C1CCCCCCC1 (stereo not drawn)	0.64	4	-4	5	1.1	34*
CC(C)CC(c1nnnn1CC1CCCO1)N1CCN(c2cccc(Cl)c2)CC1 (stereo not drawn)	-1.2	-12	7	4	-2.1	34*
CC1Cc2nc(SCC(=O)NCc3ccccc3)n(Cc3ccccc3)c(=O)c2S1 (stereo not drawn)	-2.6	.	-10	7	.	1
CCOc1cc(S(=O)(=O)Nc2ccc(CC)cc2)ccc1Cl	-2.9	.	-16	-8	-2.4	41*
Oc1c(Cl)cc(Cl)cc1C=Nc1ccc2c(c1)OCCO2	-9*	.	40	0	-0.59	9
CCC(C)(C)n1nnnc1C(c1ccc2ncccc2c1)N1CCN2CCCC2C1 (stereo not drawn)	0.52	-22	5	11	0.5	5
CCn1c(C(=O)N2CCC(C(=O)NCc3ccc4c(c3)OCO4)CC2)cc2sccc21	-5.9*	6	2	2	.	14
O=C(O)Cc1ccc(C(=O)c2ccccc2F)s1	-0.66	.	9	1	-0.59	3
CCOC(=O)c1cnc2c(c(C)nn2C)c1Oc1ccc(Cl)cc1	-6.7*	.	1	9	-0.39	18
Cc1cccc(N2CC(c3nc4ccccc4n3C)CC2=O)c1C (stereo not drawn)	0.8	100*	.	.	.	.
Cc1ccc(C(=O)Nc2ccccc2-c2ccccc2)cc1S(=O)(=O)Nc1cccc(C)c1C	-6.3*	.	-19	-2	-0.99	11
CCOc1nc(-c2ccccc2Cl)ccc1C#N	-2.8	.	6	14	-0.63	6
CN(C)c1nc2ccc(OCCN3CCCCC3)cc2s1	0.53	-19	-5	0	0.08	-2
COc1ccc(C(=O)Nc2nnc(-c3ccccc3)o2)cc1OC	-0.66	36	-6	0	1.4	17
O=C(c1ccc(Cl)c(S(=O)(=O)N2CCCCCC2)c1)N1CCN(c2ccccn2)CC1	-2.1	.	-8	4	-1.3	17
Cn1c(=O)c2c(SC3CCCC3)nc(CC(C)(C)C)nc2n(C)c1=O	.	-16	.	.	.	.
CCOC(=O)C1CCN(CC(O)COc2ccc(C(C)(C)C)cc2)CC1 (stereo not drawn)	-1.1	-1	22	29	-0.19	59*
Cc1nn(C)c(C)c1S(=O)(=O)NC1CCCc2ccccc21 (stereo not drawn)	-0.16	2	4	10	0.24	-3
Cc1ccc(S(=O)(=O)NCCC2(C(C)C)CCOC(C)(C)C2)cc1 (stereo not drawn)	-0.71	.	9	-4	0.46	8
O=C(Cn1cnc2cc(Cl)ccc2c1=O)Nc1ccc2c(c1)OCO2	-0.95	.	-2	4	1	5
Cc1cccc(-c2nnc3sc(-c4ccccc4C)nn23)c1	-1.4	60	-13	6	-1.8	64*
CCOC(=O)Nc1ccc2c(C)cc(=O)oc2c1	0.24	7	2	0	0.02	33*
N#CC1=C(N)OC2=C(C(=O)CCC2)C1CCc1ccccc1 (stereo not drawn)	-0.24	13	6	11	-0.06	6
Cc1cccc(Oc2nc(-c3ccccc3)cc(C)c2S(C)(=O)=O)c1C	-3.9*	.	-19	-5	0.04	24
